The values that follow come from ChEMBL document CHEMBL1141783, “Neuroprotective and antioxidant activity of compounds from the aerial parts of Dioscorea opposita” (2005).

Experiment [1] is described as follows: Neuroprotective activity in Swiss-Webster mouse neocortical cells with oxygen and glucose deprivation assessed as decrease in lactic dehydrogenase leakage at 21.7 uM. It counts as functional. Set-up: scale not given: the % may be the effect or the level left. The method, boiled down: (§1)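 Cultured neocortical cells were exposed to OGD with compound at one of three final concentrations; controls received the same volume of glucose-free Earle's buffer instead. For OGD, the chamber was flushed with 95% N2/5% CO2 for 10 min, sealed, and kept at 37 °C for 25 min, followed by 30 min under normal conditions. The treatment was repeated twice, and cells were held 6 h at 37 °C after the last one. LDH was measured in medium and in freeze-thaw lysate. Leakage = extracellular/(extracellular+intracellular) ×100%.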

Experiment [2] deals with Brain. The experiment in a line: Antioxidant activity in rat brain assessed as malondialdehyde level at 2.17 uM by thiobarbituric acid method. Format: functional. In outline: (§2)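 Rat brain MDA was measured by the thiobarbituric acid method, following a previously published protocol. Each compound was tested at three final concentrations. Freshly prepared vitamin C served as the positive control.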

In experiment [3] the test system is Plasma. The experiment in a line: Antioxidant activity in New Zealand White rabbit plasma assessed as increase in conjugated diene formation at 21.7 uM by thiobarbituric acid method. Format: functional, Oryctolagus cuniculus. The method, boiled down: (§3)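 LDL was isolated from New Zealand White rabbit plasma, and its susceptibility to oxidation was measured by a previously published method. Each compound was tested at three final concentrations. Freshly prepared vitamin C served as the positive control.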

The test system of experiment [4] is Brain. In words: Antioxidant activity in rat brain assessed as malondialdehyde level at 217 uM by thiobarbituric acid method. It counts as functional. The method, boiled down:
as §2

Experiment [5] concerns Plasma. The experiment in a line: Antioxidant activity in New Zealand White rabbit plasma assessed as increase in conjugated diene formation at 217 uM by thiobarbituric acid method. It counts as functional, Oryctolagus cuniculus. In outline:
as §3

In experiment [6] the test system is Plasma. In words: Antioxidant activity in New Zealand White rabbit plasma assessed as increase in conjugated diene formation at 2.17 uM by thiobarbituric acid method. Format: functional, Oryctolagus cuniculus. The method, boiled down: as §3
Experiment [7] is described as follows: Neuroprotective activity in Swiss-Webster mouse neocortical cells with oxygen and glucose deprivation assessed as decrease in lactic dehydrogenase leakage at 217 uM. Format: functional. Set-up: scale not given: the % may be the effect or the level left. In outline: as §1
Experiment [8] has as its system Brain. The experiment in a line: Antioxidant activity in rat brain assessed as malondialdehyde level at 21.7 uM by thiobarbituric acid method. Format: functional. In outline:
as §2

Experiment [9] is described as follows: Neuroprotective activity in Swiss-Webster mouse neocortical cells with oxygen and glucose deprivation assessed as decrease in lactic dehydrogenase leakage at 2.17 uM. More on the design: scale not given: the % may be the effect or the level left. It counts as functional. In outline: as §1
Experiment [10] relates to Brain. The experiment in a line: Antioxidant activity in rat brain assessed as malondialdehyde level at 370 uM by thiobarbituric acid method. It counts as functional. The method, boiled down: as §2
Experiment [11] can be described thus: Neuroprotective activity in Swiss-Webster mouse neocortical cells with oxygen and glucose deprivation assessed as decrease in lactic dehydrogenase leakage at 37 uM. Format: functional. More on the design: scale not given: the % may be the effect or the level left. The method, boiled down: as §1
In experiment [12] the test system is Brain. The experiment in a line: Antioxidant activity in rat brain assessed as malondialdehyde level at 37 uM by thiobarbituric acid method. It counts as functional. The method, boiled down: as §2
The subject of experiment [13] is Plasma. The experiment in a line: Antioxidant activity in New Zealand White rabbit plasma assessed as increase in conjugated diene formation at 370 uM by thiobarbituric acid method. It counts as functional, Oryctolagus cuniculus. The method, boiled down: as §3
The test system of experiment [14] is Plasma. In words: Antioxidant activity in New Zealand White rabbit plasma assessed as increase in conjugated diene formation at 3.70 uM by thiobarbituric acid method. Format: functional, Oryctolagus cuniculus. In outline: as §3
The nature of experiment [15]: Neuroprotective activity in Swiss-Webster mouse neocortical cells with oxygen and glucose deprivation assessed as decrease in lactic dehydrogenase leakage at 370 uM. Set-up: scale not given: the % may be the effect or the level left. Format: functional. The method, boiled down: as §1
A short description of experiment [16]: Neuroprotective activity in Swiss-Webster mouse neocortical cells with oxygen and glucose deprivation assessed as decrease in lactic dehydrogenase leakage at 3.70 uM. More on the design: scale not given: the % may be the effect or the level left. Format: functional. In outline:
as §1

The test system of experiment [17] is Plasma. The experiment in a line: Antioxidant activity in New Zealand White rabbit plasma assessed as increase in conjugated diene formation at 37 uM by thiobarbituric acid method. Format: functional, Oryctolagus cuniculus. In outline: as §3
Experiment [18] deals with Brain. The experiment in a line: Antioxidant activity in rat brain assessed as malondialdehyde level at 3.70 uM by thiobarbituric acid method. Format: functional. The method, boiled down: as §2
For experiment [19], the system named is Plasma. The experiment in a line: Antioxidant activity in New Zealand White rabbit plasma assessed as increase in conjugated diene formation at 568 uM by thiobarbituric acid method. Format: functional, Oryctolagus cuniculus. In outline:
as §3

Experiment [20] concerns Brain. The experiment in a line: Antioxidant activity in rat brain assessed as malondialdehyde level at 568 uM by thiobarbituric acid method. Format: functional. In outline: as §2

With `COc1cc(-c2cc(=O)c3c(O)cc(O[C@@H]4O[C@H](CO)[C@@H](O)[C@H](O)[C@H]4O)cc3o2)ccc1O`, the Activity amounted to 22.51% in experiment [1]; 1.37 nmol/mg protein in experiment [2]; 66.21% in experiment [3]; 0.95 nmol/mg protein in experiment [4]; 11.52% in experiment [5]; 62.24% in [6]. In addition, the Activity in experiment [7] was determined as 21.99%; in [8] it was 1.19 nmol/mg protein; in experiment [9], 27.35%.

With `COC1=CC(=O)c2c(ccc3cc(O)c(O)cc23)C1=O`, the Activity is 1.23 nmol/mg protein in experiment [10]; 41.09% in experiment [11]; 1.43 nmol/mg protein in experiment [12]; 95.09% in experiment [13]; 67.46% in experiment [14]; 36.58% in [15]. Besides, the Activity in experiment [16] was found to be 38.3%; in [17], 112.97%; in experiment [18] it was 1.52 nmol/mg protein.

`COc1cc(-c2cc(=O)c3c(O)cc(O)cc3o2)ccc1O[C@@H]1O[C@H](CO)[C@@H](O)[C@H](O)[C@H]1O`: the Activity was 22.74% in [1]; 1.46 nmol/mg protein in [2]; 30.16% in experiment [3]; 1.16 nmol/mg protein in [4]; 0.32% in experiment [5]; 51.62% in experiment [6]. For the same compound, the Activity is 21.14% in [7], 1.43 nmol/mg protein in experiment [8] and 25.52% in experiment [9].

As for `O=C1O[C@H]([C@@H](O)CO)C(O)=C1O` [ASCORBIC ACID], the values for the Activity in [19] and in experiment [20] were 0.17% and 1.35 nmol/mg, respectively.
